Experimental data published in ChEMBL document CHEMBL2034946, “Synthesis and biological evaluation of cyclic sulfamide derivatives as 11β-hydroxysteroid dehydrogenase 1 inhibitors” (ACS Med Chem Lett, 2012).

Legend:
[1] = target: 11-beta-hydroxysteroid dehydrogenase 1 (Homo sapiens, UniProt P28845); experiment: Inhibition of human 11beta-HSD1 expressed in CHO-K1 cells using cortisone as substrate after 3 hrs by HTRF assay; format: cell-based
How it was run: (§1)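 Cells overexpressing human or mouse 11β-HSD1 incubated with cortisone plus compound for 3 h; cortisol measured by HTRF. IC50 fitted from concentration-dependent inhibition curves; means ± SEM of triplicate experiments.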

[2] = target: 11-beta-hydroxysteroid dehydrogenase 1 (Mus musculus, UniProt P50172); experiment: Inhibition of mouse 11beta-HSD1 expressed in CHO-K1 cells using cortisone as substrate after 3 hrs by HTRF assay; format: cell-based; how it was run: as §1
Sequence of 11-beta-hydroxysteroid dehydrogenase 1 (Mus musculus, UniProt P50172) (P50172 whole entry): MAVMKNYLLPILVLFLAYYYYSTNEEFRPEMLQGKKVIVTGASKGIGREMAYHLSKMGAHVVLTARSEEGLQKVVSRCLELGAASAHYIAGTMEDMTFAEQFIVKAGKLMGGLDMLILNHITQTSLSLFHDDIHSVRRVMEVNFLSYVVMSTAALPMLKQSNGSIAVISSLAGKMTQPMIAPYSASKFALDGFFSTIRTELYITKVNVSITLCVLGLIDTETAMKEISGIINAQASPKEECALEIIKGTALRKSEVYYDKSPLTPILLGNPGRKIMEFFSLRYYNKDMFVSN

[3] = Metabolic stability in human liver microsomes assessed as compound remaining after 30 mins; format: ADME, Microsome; conditions: read-out: Stability
How it was run: (§2)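 Human and rat liver microsomes incubated with compound for 30 min; stability reported as percent parent compound remaining.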

[4] = Metabolic stability in rat liver microsomes assessed as compound remaining after 30 mins; format: ADME, Microsome; conditions: read-out: Stability; how it was run: as §2
Mus musculus [5] = experiment: Ex-vivo inhibition of 11betaHSD1 in C57BL/6 mouse fat at 20 mg/kg, po after 2 hrs by ELISA; format: functional; conditions: C57BL/6, 2 h
How it was run: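 Normal mice dosed orally (1, 5, 10 or 20 mpk); 11β-HSD1 activity in fat tissue measured ex vivo 2 h post-dose.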

Mus musculus [6] = experiment: Ex-vivo inhibition of 11betaHSD1 in C57BL/6 mouse liver at 20 mg/kg, po after 2 hrs by ELISA; format: functional; conditions: C57BL/6, Liver
How it was run: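 Normal mice given 20 mpk orally; liver tissue taken 2 h after dosing and 11β-HSD1 activity measured ex vivo as % inhibition relative to vehicle.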

Sequence of 11-beta-hydroxysteroid dehydrogenase 1 (Homo sapiens, UniProt P28845) (P28845 whole entry): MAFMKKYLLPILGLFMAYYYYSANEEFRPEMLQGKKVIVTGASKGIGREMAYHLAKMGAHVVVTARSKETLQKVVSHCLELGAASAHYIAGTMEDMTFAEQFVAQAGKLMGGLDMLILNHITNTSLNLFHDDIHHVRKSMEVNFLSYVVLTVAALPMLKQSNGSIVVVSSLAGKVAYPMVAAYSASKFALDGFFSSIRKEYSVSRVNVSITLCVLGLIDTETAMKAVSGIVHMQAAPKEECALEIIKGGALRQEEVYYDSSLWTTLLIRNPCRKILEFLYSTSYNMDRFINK

SMILES	IC50 ([1]; read-out: IC50)	IC50 [2]	remaining at 0.5 h [3]	remaining at 0.5 h [4]	inhibition in vivo at 20 mg/kg (Mus musculus [5])	IC50 ([1]; cho-k1)	inhibition in vivo at 20 mg/kg (Mus musculus [6])
CC1CCN(c2c(Cl)cc(Cl)cc2Cl)S(=O)(=O)N1CC(=O)N[C@H]1C2CC3CC1C[C@](C(N)=O)(C3)C2 (mixture of isomers)	1 nM	70 nM	94%	70%	74.5%		
NC(=O)[C@]12CC3CC(C1)[C@@H](NC(=O)CN1CCCN(c4c(F)cc(F)cc4F)S1(=O)=O)C(C3)C2	20 nM	157 nM					
NC(=O)[C@]12CC3CC(C1)[C@@H](NC(=O)CN1CCCN(c4cccc(F)c4)S1(=O)=O)C(C3)C2	50 nM	140 nM					
O=C(O)CN1CCCN(c2ccccc2)S1(=O)=O						Not Active	
O=C(CN1CCCN(c2ccccc2)S1(=O)=O)NC12CC3CC(CC(C3)C1)C2	3370 nM						

The remaining molecules from weak to strong by IC50 ([1]; read-out: IC50), led by results:

IC50 ([1]; read-out: IC50)	IC50 [2]	remaining at 0.5 h [3]	remaining at 0.5 h [4]	SMILES	inhibition in vivo at 20 mg/kg (Mus musculus [5])	IC50 ([1]; cho-k1)	inhibition in vivo at 20 mg/kg (Mus musculus [6])
1660 nM				O=C(CN1CCCN(CCc2ccccc2)S1(=O)=O)NC1C2CC3CC(C2)CC1C3 (stereo not given)			
17 nM	207 nM			NC(=O)[C@]12CC3CC(C1)[C@@H](NC(=O)CN1CCCN(c4ccccc4)S1(=O)=O)C(C3)C2			
1 nM	4 nM	61%	57%	NC(=O)[C@]12CC3CC(C1)[C@@H](NC(=O)CN1CCCN(c4c(Cl)cc(Cl)cc4Cl)S1(=O)=O)C(C3)C2	92.1%		83.7%
